Screens: PubChem, Sanford-Burnham Center for Chemical Genomics
EBI2 block: EBI2 (human) antagonism. P32249. EBI2 beta-arrestin recruitment, luminescence, 7a,25-OHC stimulated. inhibition, % at 5 µM. actives 0.81% (n = 360,000). AID 651636; in the data active means inhibition above about 38%;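 further: enzyme fragment complementation signal reports receptor beta-arrestin coupling in cells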
CCR6 antag: antagonists of human CCR6 receptor. P51684. CHO-K1 CCR6 PathHunter beta-arrestin, luminescence, CCL20-stimulated. inhibition, % at 20 µM. actives 0.49% (n = 340,000);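 active means compounds whose inhibition of the agonist-driven luminescence signal at 20 µM reaches about 50%, limit read from the data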;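 further: cells stimulated with CCL20 at 14 nM final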
APJ ag: APJ receptor agonism; P35414; CHO-K1 APJ PathHunter beta-arrestin, luminescence; 0% DMSO wells, 100% apelin; activation, % at 20 µM; actives 0.11% (n = 330,000);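 active means activation more than six SD over the plate average, tested at 20 µM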
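Incubation: overnight seeding, 90 min compound at 25 °C, 1 h detection; test system: PathHunter CHO-K1 APJ (AGTRL-1) beta-arrestin reporter cells; amount: 1000 cells/well; doses: one dose, 20 µM compound, 1% DMSO; measured by: beta-gal luminescence; measure: agonist-driven arrestin binding to APJ; benchmarks: negative DMSO alone, positive Apelin-13 at 10 nM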
CXCR6 block: CXCR6 (human) receptor inhibition. O00574. CHO-K1 PathHunter CXCR6 beta-arrestin, luminescence. inhibition, % at 20 µM. actives 0.36% (n = 360,000). AID 602244; in the data active means inhibition above about 34%, passing the limit was not always enough;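 further: antagonist mode with CXCL16 agonist at 10 nM final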
Target sequence (O00574 whole entry, looked up): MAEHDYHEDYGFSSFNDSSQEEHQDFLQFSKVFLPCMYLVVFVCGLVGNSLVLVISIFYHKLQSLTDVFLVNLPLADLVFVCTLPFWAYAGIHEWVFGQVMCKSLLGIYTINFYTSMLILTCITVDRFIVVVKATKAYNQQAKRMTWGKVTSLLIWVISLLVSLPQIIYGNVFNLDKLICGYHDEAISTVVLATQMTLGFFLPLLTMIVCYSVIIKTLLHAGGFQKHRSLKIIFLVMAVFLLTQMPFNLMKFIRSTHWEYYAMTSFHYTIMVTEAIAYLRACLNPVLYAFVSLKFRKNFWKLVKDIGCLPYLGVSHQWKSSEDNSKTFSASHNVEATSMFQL
APJ antagonist: antagonists of human APJ apelin receptor; inhibition, % at 20 µM; actives 0.32% (n = 330,000); CHO-K1 APJ beta-arrestin complementation, luminescence;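 active means inhibition above about 40% at 20 µM, limit read from the data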;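 further: cells challenged with 10 nM apelin-13 agonist together with compound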
APJ antag confirm: confirmation of human APJ apelin receptor antagonists. shares compounds with APJ antagonist. actives 66% (n = 950). APJ beta-arrestin recruitment, luminescence, antagonist mode. inhibition, % at 20 µM; in the data active means inhibition above about 50%
CXCR6 antag conf: confirmation of human CXCR6 receptor antagonists | shares compounds with CXCR6 block | actives 65% (n = 700) | inhibition, % at 20 µM | CHO-K1 CXCR6 PathHunter beta-arrestin, luminescence | AID 602409;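 active means mean inhibition over four retests above 40%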;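 further: receptor stimulated with 10 nM CXCL16 agonist; beta-galactosidase fragment complementation upon beta-arrestin recruitment to receptor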
Large screens that a line does not name were inactive (follow-up assays come after a bar, where shown). Hits are enriched below; roughly 1.5% of the tested compounds scored in any of these assays.

COc1ccc(NC(=O)c2cc(-c3ccncc3)nc3ccc(Br)cc23)cc1OC	none
COc1cc2c(cc1OC)C1(CCCC1)CNC2c1cccc([N+](=O)[O-])c1 (stereo not given)	CCR6 antag 78, CXCR6 block 63, APJ antagonist 47 | APJ antag confirm 78
CN(c1ccccc1)S(=O)(=O)c1ccc(NC(=O)c2nc(S(C)(=O)=O)ncc2Cl)cc1	CCR6 antag 97, CXCR6 block 94, APJ antagonist 61 | APJ antag confirm 111 | CXCR6 antag conf 85
CC(C)(C)OC(=O)C[C@@H]1C/C=C\C[C@H](CC(=O)N(CCO)Cc2ccccc2)C(=O)NC[C@@H](c2ccccc2)OC1=O	CCR6 antag 56, CXCR6 block 56, APJ antagonist 54 | APJ antag confirm 100
CC(C)(CNC(=O)c1cccc(S(=O)(=O)Nc2ccc(SC(F)F)cc2)c1)N1CCOCC1	none (no result: APJ ag, APJ antagonist)
CC(C)c1ccc(/C=C/C(=O)N2CCOCC2)cc1	none
CCOc1ccc(Oc2c(/C=N/NC(=O)C3CC3)c(C)nn2-c2ccccc2)cc1	none
CC1(C)Cc2c(c(N3CCOCC3)nc3sc4c(NN)ncnc4c23)CS1	CCR6 antag 56, APJ antagonist 60 | APJ antag confirm 89
CCN1/C(=C2/SC(=S)NC2=O)Sc2ccccc21	none
O=[N+]([O-])c1cccc(/C=N/Nc2nc(NCc3ccccc3)nc(N3CCOCC3)n2)c1O	EBI2 block 76, CCR6 antag 107, CXCR6 block 95, APJ antagonist 76 | APJ antag confirm 124
Cc1c(NS(=O)(=O)c2ccc(Cl)c(C(=O)OCC(=O)NCc3ccco3)c2)c(=O)n(-c2ccccc2)n1C	APJ antagonist 49 | APJ antag confirm inactive
C=C1C(=O)O[C@@H]2[C@H]1CC[C@H](C)[C@]1(O)CCC(=O)[C@@]21C	none
COc1cc(/C=C2/N=C(C3CCCCC3)OC2=O)cc(OC)c1OC	APJ antagonist 42 | APJ antag confirm inactive
COc1cccc(CNc2ccc(C)c(Cl)c2)c1	none
CCn1c(SCC(=O)NC2CCCCC2)nnc1-c1cccs1	none
CCOC(=O)C1CCN(C2CCN(C(=O)c3oc4c(F)cccc4c3C)CC2)CC1	none
CC(=O)N1CCN(C(=O)c2cc3ccccc3o2)CC1	none
CCOC(=O)N1CCN(C(=O)c2ccc3c(c2)sc2nc(-c4ccc(OC)cc4)cn23)CC1	none
COC(=O)[C@@]1(C(C)C)N=C(c2cc(OC)c(OC)c(OC)c2)[C@]2(O1)C(=O)N(C)c1ccc(Cl)cc12	none (no result: CCR6 antag, APJ ag, APJ antagonist)
O=C(NNC(=S)Nc1ccc(Cl)cc1Cl)c1ccc(N2CCOCC2)c([N+](=O)[O-])c1	APJ antagonist 40 | APJ antag confirm 62
COc1ccc(C2=CC(=O)C[C@H](c3ccc(OC)c(OC)c3)C2)cc1	none
Cc1ccc(C(=O)COC(=O)CNC(=O)Cc2ccccc2)cc1[N+](=O)[O-]	CCR6 antag 68, APJ antagonist 45 | APJ antag confirm 62
COc1ccccc1N1CCN(C(=O)c2c(C)cc(=O)oc2C)CC1	APJ antagonist 57 | APJ antag confirm inactive
Cc1ccc(C(=O)COC(=O)CNS(=O)(=O)c2ccccc2)cc1[N+](=O)[O-]	CCR6 antag 80, APJ antagonist 48 | APJ antag confirm 86
Cc1cccc(C(O)c2ncc(-c3cccc(C(F)(F)F)c3)[nH]2)c1C (stereo not given)	none (no result: CCR6 antag, APJ ag, APJ antagonist)
CCNc1nc(NCC)nc(Oc2ccc(C(=O)OC)cc2)n1	none
O=C(O)c1cccc(NC(=S)NC(=O)c2cncc(Br)c2)c1	CXCR6 block 58, APJ antagonist 43 | APJ antag confirm 81 | CXCR6 antag conf inactive
O=C(NCc1ccc(F)cc1)C1CCN(S(=O)(=O)N2CCC3(CC2)OCCO3)CC1	none
CC(C)CNc1nnnc2c1sc1nc(N3CCOCC3)c3c(c12)CCCC3	none
COc1ccc(S(=O)(=O)NNc2nc(C)cc(C)n2)cc1[N+](=O)[O-]	APJ antagonist 62 | APJ antag confirm 114
CCN1CCN(c2cc(C)c3cc(NC(=O)CCC(=O)Nc4ccc(OC)c(OC)c4)ccc3n2)CC1	none
COC(=O)c1ccccc1NCC(=O)c1ccc(OC)cc1	none
CCN1CCN(c2cc(C)c3cc(NC(=O)Cc4ccccc4OC)ccc3n2)CC1	APJ antagonist 48 | APJ antag confirm inactive
N#Cc1c(N)n(CCCN2CCOCC2)c2nc3ccccc3nc12	APJ antagonist 43 | APJ antag confirm inactive
CN(C)/C=C1\C(=O)ON=C1c1ccccc1	none
CC1(c2ccccc2)NC(=O)N(CC(=O)Nc2ccc(S(=O)(=O)NC3=NCCCCC3)cc2)C1=O (stereo not given)	none (no result: APJ ag, APJ antagonist)
O=[N+]([O-])c1cccc(/C=N/NS(=O)(=O)c2ccccc2)c1	APJ antagonist 65 | APJ antag confirm 68
Cc1ccc(C(=O)COC(=O)CNC(=O)c2ccc(Br)o2)cc1[N+](=O)[O-]	APJ antagonist 48 | APJ antag confirm 66
COc1cc(OC)cc(C(=O)N[C@H](C(=O)OCC(=O)c2ccc(C)c([N+](=O)[O-])c2)C(C)C)c1	CCR6 antag 50, APJ antagonist 48 | APJ antag confirm 51
COc1ccc(N(CC(C)C)S(=O)(=O)c2nnc(NC(=O)CC(C)C)s2)cc1	none
Cc1ccc(-c2cc3c(nn2)-c2ccccc2C3=O)cc1	EBI2 block 60, APJ antagonist 43 | APJ antag confirm 147
COc1ccc(NC(=O)CN2C(=O)NC3(CCCC3)C2=O)cc1Cl	none
Cc1cc(O)ccc1NC(=S)NC(=O)c1cncc(Br)c1	CCR6 antag 70, CXCR6 block 51, APJ antagonist 43 | APJ antag confirm 82 | CXCR6 antag conf 48
COc1ccc(C(=O)NC(=S)Nc2cccc(Cl)c2N2CCOCC2)cc1[N+](=O)[O-]	EBI2 block 42, APJ antagonist 81 | APJ antag confirm 55
Cc1ccc(-c2noc(CSc3nnc(Cc4ccccc4)n3-c3ccc(Cl)cc3)n2)cc1	none
Cc1ccc(NC(=S)NNC(=O)c2ccc(N3CCOCC3)c([N+](=O)[O-])c2)cc1Cl	APJ antagonist 42 | APJ antag confirm 63
COc1cc(/C=N/n2c(=S)[nH]nc(C)c2=O)cc([N+](=O)[O-])c1O	none
COc1ccc(C2SCC(=O)N2c2nc3ccccc3s2)cc1 (stereo not given)	APJ antagonist 44 | APJ antag confirm inactive
COc1ccc(NC(=S)NNc2ccc(S(=O)(=O)Nc3ccccc3C(=O)O)cc2[N+](=O)[O-])cc1	CCR6 antag 68, CXCR6 block 43, APJ antagonist 56 | APJ antag confirm 100
